Measurements from ChEMBL document CHEMBL5058577, “EUbOPEN Chemogenomics Library 2 (Multiplex)” (2022).

Tested on: U2OS
Test: Multiplex assay against U2OS
Assay type: toxicity, cell-based
Conditions: human
Summary of the method: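 Live cells carried four stains from seeding: Hoechst33342, BioTracker Green Microtubule Cytoskeleton Dye, MitoTracker Red and Annexin V Alexa Fluor 680. They were imaged on a CQ1 microscope at 37°C and 5% CO2 after compound addition. Using CellPathfinder machine-learning gating, cells were split into Hoechst high-intensity objects or normal cells, normal cells into healthy, pyknosed or fragmented nuclei, and pyknosed cells into mitotic or apoptotic; tubulin, mitochondrial-mass and membrane-permeability phenotypes are per cents of healthy-nucleus cells.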

[1] = 12 h, 1 µM, compound concentration 1 uM, replicate 1
[2] = 12 h, 1 µM, compound concentration 1 uM, replicate 2
[3] = 12 h, 10 µM, compound concentration 10 uM, replicate 1
[4] = 12 h, 10 µM, compound concentration 10 uM, replicate 2
[5] = 24 h, 1 µM, compound concentration 1 uM, replicate 1
[6] = 24 h, 1 µM, compound concentration 1 uM, replicate 2
[7] = 24 h, 10 µM, compound concentration 10 uM, replicate 1
[8] = 24 h, 10 µM, compound concentration 10 uM, replicate 2
[9] = 48 h, 1 µM, compound concentration 1 uM, replicate 1
[10] = 48 h, 1 µM, compound concentration 1 uM, replicate 2
[11] = 48 h, 10 µM, compound concentration 10 uM, replicate 1
[12] = 48 h, 10 µM, compound concentration 10 uM, replicate 2

## N#Cc1c(Oc2cccc(OS(=O)(=O)CCCC(F)(F)F)c2)cccc1C(F)(F)F
[1]
  Population Apoptotic (%): 77%
  Population Fragmented Nuclei (%): 27%
  Population Healthy Nuclei (%): 61%
  Population Hoechst High Intensity Objects (%): 3%
  Population Membrane Permeable-Phenotype (%): 4%
  Population Mitochondria Different-Phenotype (%): 2%
  Population Mitotic Cells (%): 22%
  Population Normal (%): 96%
  Population Pyknosed Nuclei (%): 10%
  Population Tubulin-Different-Phenotype (%): 0%
  Total Cell Count: 220
[2]
  Population Apoptotic (%): 81%
  Population Fragmented Nuclei (%): 12%
  Population Healthy Nuclei (%): 76%
  Population Hoechst High Intensity Objects (%): 0%
  Population Membrane Permeable-Phenotype (%): 7%
  Population Mitochondria Different-Phenotype (%): 7%
  Population Mitotic Cells (%): 18%
  Population Normal (%): 99%
  Population Tubulin-Different-Phenotype (%): 8%
  Total Cell Count: 109
[3]
  Population Apoptotic (%): 78%
  Population Fragmented Nuclei (%): 27%
  Population Healthy Nuclei (%): 63%
  Population Hoechst High Intensity Objects (%): 3%
  Population Membrane Permeable-Phenotype (%): 11%
  Population Mitochondria Different-Phenotype (%): 8%
  Population Mitotic Cells (%): 21%
  Population Normal (%): 96%
  Population Pyknosed Nuclei (%): 8%
  Population Tubulin-Different-Phenotype (%): 7%
  Total Cell Count: 222
[4]
  Population Apoptotic (%): 90%
  Population Fragmented Nuclei (%): 14%
  Population Healthy Nuclei (%): 75%
  Population Hoechst High Intensity Objects (%): 0%
  Population Membrane Permeable-Phenotype (%): 21%
  Population Mitochondria Different-Phenotype (%): 4%
  Population Mitotic Cells (%): 9%
  Population Normal (%): 99%
  Population Pyknosed Nuclei (%): 9%
  Total Cell Count: 112
[5]
  Population Apoptotic (%): 75%
  Population Fragmented Nuclei (%): 25%
  Population Healthy Nuclei (%): 61%
  Population Hoechst High Intensity Objects (%): 2%
  Population Membrane Permeable-Phenotype (%): 4%
  Population Mitochondria Different-Phenotype (%): 2%
  Population Mitotic Cells (%): 24%
  Population Normal (%): 97%
  Population Pyknosed Nuclei (%): 12%
  Population Tubulin-Different-Phenotype (%): 3%
  Total Cell Count: 263
[6]
  Population Apoptotic (%): 90%
  Population Fragmented Nuclei (%): 12%
  Population Healthy Nuclei (%): 79%
  Population Hoechst High Intensity Objects (%): 1%
  Population Membrane Permeable-Phenotype (%): 11%
  Population Mitochondria Different-Phenotype (%): 3%
  Population Mitotic Cells (%): 10%
  Population Normal (%): 98%
  Population Pyknosed Nuclei (%): 7%
  Population Tubulin-Different-Phenotype (%): 7%
  Total Cell Count: 130
[7]
  Population Apoptotic (%): 66%
  Population Fragmented Nuclei (%): 26%
  Population Healthy Nuclei (%): 66%
  Population Hoechst High Intensity Objects (%): 6%
  Population Membrane Permeable-Phenotype (%): 10%
  Population Mitochondria Different-Phenotype (%): 8%
  Population Mitotic Cells (%): 33%
  Population Normal (%): 93%
  Population Pyknosed Nuclei (%): 7%
  Population Tubulin-Different-Phenotype (%): 5%
  Total Cell Count: 252
[8]
  Population Fragmented Nuclei (%): 9%
  Population Healthy Nuclei (%): 83%
  Population Hoechst High Intensity Objects (%): 3%
  Population Membrane Permeable-Phenotype (%): 11%
  Population Mitochondria Different-Phenotype (%): 0%
  Population Normal (%): 96%
  Population Tubulin-Different-Phenotype (%): 7%
  Total Cell Count: 130
[9]
  Population Apoptotic (%): 87%
  Population Fragmented Nuclei (%): 17%
  Population Healthy Nuclei (%): 70%
  Population Hoechst High Intensity Objects (%): 3%
  Population Membrane Permeable-Phenotype (%): 4%
  Population Mitochondria Different-Phenotype (%): 0%
  Population Mitotic Cells (%): 12%
  Population Normal (%): 96%
  Population Pyknosed Nuclei (%): 11%
  Population Tubulin-Different-Phenotype (%): 3%
  Total Cell Count: 361
[10]
  Population Apoptotic (%): 100%
  Population Fragmented Nuclei (%): 16%
  Population Healthy Nuclei (%): 73%
  Population Hoechst High Intensity Objects (%): 2%
  Population Membrane Permeable-Phenotype (%): 9%
  Population Mitochondria Different-Phenotype (%): 4%
  Population Mitotic Cells (%): 0%
  Population Normal (%): 97%
  Population Pyknosed Nuclei (%): 9%
  Population Tubulin-Different-Phenotype (%): 7%
  Total Cell Count: 195
[11]
  Population Apoptotic (%): 91%
  Population Fragmented Nuclei (%): 23%
  Population Healthy Nuclei (%): 64%
  Population Hoechst High Intensity Objects (%): 4%
  Population Membrane Permeable-Phenotype (%): 10%
  Population Mitochondria Different-Phenotype (%): 6%
  Population Mitotic Cells (%): 8%
  Population Normal (%): 95%
  Population Pyknosed Nuclei (%): 11%
  Population Tubulin-Different-Phenotype (%): 6%
  Total Cell Count: 328
[12]
  Population Apoptotic (%): 100%
  Population Fragmented Nuclei (%): 11%
  Population Healthy Nuclei (%): 77%
  Population Hoechst High Intensity Objects (%): 3%
  Population Membrane Permeable-Phenotype (%): 13%
  Population Mitochondria Different-Phenotype (%): 4%
  Population Mitotic Cells (%): 0%
  Population Normal (%): 96%
  Population Pyknosed Nuclei (%): 10%
  Population Tubulin-Different-Phenotype (%): 7%
  Total Cell Count: 184
